Screening results (PubChem)
The list is not random: actives were taken first. Their share in the collection is about 2.7%.
ASAP1 inh = inhibitors of human ASAP1 ArfGAP activity. inhibition, % at 16.5 µM. ASAP1-stimulated ARF1 GTP hydrolysis, GDP FP detection. Q9ULH1. hit rate 0.19% among 360,000; in the data active means inhibition above about 25%;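 further: 0% = vehicle with enzyme and substrate and 100% = no enzyme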
pPAFAH FP inh = inhibitors of human plasma PAF acetylhydrolase (pPAFAH) | recombinant pPAFAH, FP-rhodamine probe fluorescence polarization | AID 463082 | hit rate 1.5% among 330,000 | Q13093 | inhibition, % at 3.39 µM;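 active means inhibition above the mean inhibition across the screen plus 3 SD, cut at about 25% in these data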;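 further: inhibitors block binding of the rhodamine activity-based probe so polarization drops; 0% = enzyme with DMSO and 100% = wells lacking pPAFAH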
PAFAH1B3 inh = inhibitors of human PAFAH1B3 | hit rate 0.28% among 340,000 | inhibition, % at 3.39 µM | recombinant PAFAH1B3, FP-rhodamine probe, fluorescence polarization | AID 492972 | Q15102;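 active means inhibition above the screen-wide average of all tested compounds plus 3 SD, cut at about 25% in these data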;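 further: 0% = enzyme with DMSO only and 100% = wells lacking PAFAH1B3 protein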
PAFAH2 inh = PAFAH2 (human) inhibition. inhibition, % at 3.39 µM. Q99487. hit rate 0.99% among 340,000. AID 492956. recombinant PAFAH2, FP-rhodamine activity probe, fluorescence polarization;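 active means inhibition above the mean over all tested compounds plus 3 SD, cut at about 30% in these data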;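 further: inhibitors block probe labeling of enzyme so polarization drops; 0% = enzyme with DMSO and 100% = wells lacking PAFAH2 protein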
ARFGAP1 inh = rat ARFGAP1 inhibition; Arfgap1-stimulated ARF1 GTP hydrolysis, GDP FP detection; inhibition, % at 16.5 µM; hit rate 0.26% among 360,000; AID 651572;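 active means inhibition above a per-plate limit, mean inhibition of low control wells plus 3 SD, cut at about 25% in these data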;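 further: 0% = DMSO wells with enzyme and 100% = wells lacking Arfgap1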
Target sequence (Q62848 1-136 limits assumed): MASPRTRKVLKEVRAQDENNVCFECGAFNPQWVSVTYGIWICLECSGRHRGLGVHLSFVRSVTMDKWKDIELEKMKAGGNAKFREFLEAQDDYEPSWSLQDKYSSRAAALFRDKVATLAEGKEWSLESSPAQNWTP
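Material: truncated rat Arfgap1 GAP domain; Incubation: compound-enzyme preincubation 20 min, reaction 120 min, detection 60 min, 25 °C; Read-out: percent inhibition of Arfgap1-stimulated GTP hydrolysis; Technique: FP, GDP Alexa 633 tracer displaced from anti-GDP antibody, 620/688 nm; Controls: No-Arfgap1 wells (100%) versus DMSO full-reaction wells (0%); Replication: single well per compound.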
PAFAH1B2 inh = PAFAH1B2 (human) inhibition; inhibition, % at 3.39 µM; recombinant PAFAH1B2, FP-rhodamine activity probe, fluorescence polarization; P68402; AID 492953; hit rate 1.2% among 340,000;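 active means inhibition above the mean of all tested compounds plus 3 SD, cut at about 24% in these data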;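 further: 0% = enzyme with DMSO and 100% = wells lacking PAFAH1B2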
Target sequence (P68402 whole entry, looked up): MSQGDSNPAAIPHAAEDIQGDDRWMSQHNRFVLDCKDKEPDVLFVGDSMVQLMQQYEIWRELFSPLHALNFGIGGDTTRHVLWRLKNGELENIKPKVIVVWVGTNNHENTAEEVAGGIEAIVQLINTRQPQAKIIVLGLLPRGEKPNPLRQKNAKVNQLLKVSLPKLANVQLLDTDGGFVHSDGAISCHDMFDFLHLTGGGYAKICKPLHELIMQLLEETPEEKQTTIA
ASAP1 GAP conf = ASAP1 inhibition confirmed; shares compounds with ASAP1 inh; ASAP1-stimulated Arf1 GTPase, GDP fluorescence polarization; inhibition, % at 16.5 µM; hit rate 37% among 620;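 active means mean inhibition over triplicates exceeds the hit threshold derived for the earlier primary screening run, cut at about 25% in these data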
ARFGAP1 inh conf = confirmation of rat ARFGAP1 inhibitors; shares compounds with ARFGAP1 inh; ARFGAP1-stimulated ARF1 GTP hydrolysis, GDP tracer FP; inhibition, % at 16.5 µM; hit rate 30% among 890;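 active means average inhibition over triplicates above the hit cutoff set in the earlier primary screen, cut at about 25% in these data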;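 further: 0% = Arfgap1 plus ARF1-GTP with DMSO and 100% = wells lacking Arfgap1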
Starred values were filed as active, the others as inactive; · = not tested or not shown; + = active, no number.

SMILES	ASAP1 inh	pPAFAH FP inh	PAFAH1B3 inh	PAFAH2 inh	ARFGAP1 inh	PAFAH1B2 inh	ASAP1 GAP conf	ARFGAP1 inh conf
COC(=O)CCc1nc2c(C#N)c(-c3ccc(Cl)cc3)ccn2n1	-21	0	6	1	1	-3	·	·
COc1cccc(/C=N/NC(=O)c2cc3cc([N+](=O)[O-])ccc3s2)c1O	42*	22	18	13	0	6	143*	·
C=CCn1cnnc1SCC(=O)NCC1COc2ccccc2O1 (stereo not drawn)	31*	·	1	9	3	-1	9	·
CN1\C(=C/C=C/C=C/C=[N+](C)C)C(C)(C)c2ccccc21	55*	·	-356	-190	47*	-238	41*	37*
O=C(NNS(=O)(=O)c1ccc(Cl)cc1)c1cc(-c2ccccc2)nc2ccccc12	28*	9	1	0	5	60*	15	·
CCOc1ccc(CCNS(=O)(=O)c2ccc3c(c2)N(C(C)=O)CCO3)cc1OCC	2	5	5	3	13	0	·	·
O=C(CN1CCN(S(=O)(=O)c2ccccc2)CC1)NC(=O)NCc1ccco1	-3	6	-5	3	2	1	·	·
CC1(C)CC(=O)C=C(c2ccc(COC(=O)c3ccc(Br)cc3)cc2)C1=O	-12	·	·	·	-6	·	·	·
Nc1n[nH]c(N)c1N=Nc1ccc(Cl)cc1Cl	29*	6	9	-2	6	6	16	·
O=C(O)c1ccc(Nc2nc(-c3cc4ccccc4oc3=O)cs2)cc1O	25*	·	·	·	27*	·	33*	45*
CCOc1cc(C2CC(=O)N3CN(C4CCCCC4)CSC3=C2C#N)ccc1O (stereo not drawn)	26*	-1	-3	8	-15	4	3	·
Cc1ccccc1-n1c(-c2ccncc2)n[nH]c1=S	4	-3	-1	-6	-2	0	·	·
O=C(CSc1ccc(-c2ccc3c(c2)OCO3)nn1)Nc1nccs1	132*	3	-7	-1	46*	2	75*	135*
CN(C(=O)[C@H]1O[C@@H](n2cnc(C(N)=O)n2)[C@H](O)[C@@H]1O)c1ccccc1	8	·	·	·	16	·	·	·
CC(C)(C)c1ccc(OCC(=O)O)cc1	-9	-3	3	-12	1	7	·	·
CCN(CC)CCOC(=O)c1ccc(N/C=C(/C#N)c2nc(-c3cc4ccccc4oc3=O)cs2)cc1	72*	·	7	-1	84*	1	99*	134*
Cc1cc(C)c(C)c(S(=O)(=O)N2CCSCC2)c1C	25*	-6	9	-1	-2	3	5	·
COc1ccc(C(=O)c2c(C)c3cc(C)ccc3n2CC(O)CN2CCOCC2)cc1 (stereo not drawn)	26*	9	-10	3	-8	-2	1	·
Cc1ccc(NC(=O)c2ccc(NCC3CCCO3)c([N+](=O)[O-])c2)cc1Cl (stereo not drawn)	34*	-1	0	3	14	4	95*	·
O=C(COC(=O)c1nc(Cl)ccc1Cl)Nc1ccccc1OC(F)F	11	10	4	-3	4	3	·	·
COc1ccc(Cl)cc1C(=O)Nc1cccc(-c2ccc3nncn3n2)c1	191*	10	1	19	+	4	196*	+
COC(=O)c1cc(NC(=O)c2ccc(Cn3cc(Cl)cn3)o2)cc(C(=O)OC)c1	40*	3	-3	-11	0	6	28*	·
COC(=O)c1ccc2c(=O)n(CCCCCC(=O)NC3CCCCC3)c(=O)[nH]c2c1	0	·	·	·	1	·	·	·
COc1cc(NC(=O)c2ccc3c(c2)OCO3)c2ncccc2c1	20	-2	0	4	7	5	·	·
